# In ChEMBL document CHEMBL2203235, “Optimization of a natural product-based class of γ-secretase modulators” (J Med Chem, 2012):
# pIC50: −log10 of the molar value.
# Assays:
# CHO-2B7 [1] = test: Modulation of gamma secretase in CHO-2B7 cells assessed as reduction in amyloid beta 40 level at 100 uM after 5 hrs by MSD ELISA; type: cell-based; parameters: scale not given: the % may be the effect or the level left; conditions: Cricetulus griseus
# [2] = Metabolic stability in human liver microsomes assessed as compound remaining at 1 uM at 60 mins by LC/MS/MS analysis in absence of NADPH; type: ADME, Microsome; conditions: liver microsomes, read-out: Stability
# How it was run: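 Human liver microsomes were run without NADPH as a qualitative read of susceptibility to enzymatic hydrolysis. The read-out was percent parent remaining at 60 min.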
# [3] = Modulation of gamma secretase in CHO-2B7 cells assessed as reduction in amyloid beta 42 level after 5 hrs by MSD ELISA; type: cell-based; conditions: Cricetulus griseus, CHO-2B7, 5 h
# [4] = Metabolic stability in human liver microsomes assessed as compound remaining at 1 uM at 60 mins by LC/MS/MS analysis in presence of NADPH; type: ADME, Microsome; conditions: read-out: Stability
# CHO-2B7 [5] = test: Modulation of gamma secretase in CHO-2B7 cells assessed as reduction in amyloid beta 40 level at 4 mM after 5 hrs by MSD ELISA; type: cell-based; parameters: scale not given: the % may be the effect or the level left; conditions: Cricetulus griseus
# Liver microsomes = test: Metabolic stability in human liver microsomes at 1 uM after 60 mins by LC/MS/MS analysis; conditions: 1 h
# [6] = Modulation of gamma-secretase assessed as reduction in amyloid beta 42 level by cell based assay
# [7] = Modulation of gamma-secretase assessed as increase in amyloid beta 38 level at 800 nM by cell based assay relative to control
# [8] = Modulation of gamma-secretase assessed as reduction in amyloid beta 40 level by cell based assay
# CHO-2B7 [9] = test: Modulation of gamma secretase in CHO-2B7 cells assessed as reduction in amyloid beta 40 level at 20 uM after 5 hrs by MSD ELISA; type: cell-based; parameters: scale not given: the % may be the effect or the level left; conditions: Cricetulus griseus
# CHO-2B7 [10] = test: Modulation of gamma secretase in CHO-2B7 cells assessed as reduction in amyloid beta 42 level at 4 uM after 5 hrs by MSD ELISA; type: cell-based; parameters: scale not given: the % may be the effect or the level left; conditions: Cricetulus griseus
# CHO-2B7 [11] = test: Modulation of gamma secretase in CHO-2B7 cells assessed as reduction in amyloid beta 40 level at 4 uM after 5 hrs by MSD ELISA; type: cell-based; parameters: scale not given: the % may be the effect or the level left; conditions: Cricetulus griseus
# [12] = Drug uptake in CD1 mouse brain at 3 mg/kg, iv at 6 hrs; type: ADME, organism-based; parameters: dose 3 mg/kg, route intravenous; conditions: read-out: Drug uptake
# How it was run: (§1)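 CD-1 mice dosed by the IV route. Plasma and brain drug concentrations were measured at 6 h post dose, or at 2 h for one analogue. The brain-to-plasma ratio was calculated from these concentrations and used to rank CNS penetration.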
# [13] = Ratio of drug uptake in brain to plasma in CD1 mouse at 3 mg/kg, iv at 6 hrs; type: ADME, organism-based; parameters: dose 3 mg/kg, route intravenous; conditions: brain and plasma, read-out: BPR; how it was run: as §1
# [14] = Modulation of gamma secretase in CHO-2B7 cells assessed as reduction in amyloid beta 40 level after 5 hrs by MSD ELISA; type: cell-based; conditions: Cricetulus griseus, CHO-2B7, 5 h
# [15] = Plasma concentration in CD1 mouse at 3 mg/kg, iv at 6 hrs; type: ADME, organism-based; parameters: dose 3 mg/kg, route intravenous; how it was run: as §1
# [16] = Modulation of gamma-secretase assessed as increase in amyloid beta 38 level by cell based assay
# CHO-2B7 [17] = test: Modulation of gamma secretase in CHO-2B7 cells assessed as reduction in amyloid beta 40 level at 20 mM after 5 hrs by MSD ELISA; type: cell-based; parameters: scale not given: the % may be the effect or the level left; conditions: Cricetulus griseus
structure (smiles),measurement,setting,value
CC(=O)OC[C@H]1C[C@@H](C)[C@H]2[C@H](O1)[C@H](O)[C@@]1(C)[C@@H]3CC[C@H]4C(C)(C)[C@@H](O[C@H]5CN(C(=O)CC6CC6)CCO5)CC[C@@]45C[C@@]35CC[C@]21C,Activity,CHO-2B7 [1],66%
same,"remaining at 1 h, 1 µM",[2],23%
same,pIC50,[3],6.62
CC(=O)O[C@@H]([C@H]1C[C@@H](C)[C@H]2[C@H](O1)[C@H](O)[C@@]1(C)[C@@H]3CC[C@H]4C(C)(C)[C@@H](O[C@H]5CN([C@H]6CCNC6=O)CCO5)CC[C@@]45C[C@@]35CC[C@]21C)C(C)(C)O,"remaining at 1 h, 1 µM",[2],3%
same,"remaining at 1 h, 1 µM",[4],63%
same,pIC50,[3],6.77
CCO[C@@H]([C@H]1C[C@@H](C)[C@H]2[C@H](O1)[C@H](O)[C@@]1(C)[C@@H]3CC[C@H]4C(C)(C)[C@@H](O[C@H]5CN(CC(=O)N(C)C)CCO5)CC[C@@]45C[C@@]35CC[C@]21C)C(C)(C)O,Activity,CHO-2B7 [5],38%
same,pIC50,[3],6.57
same,Stability,Liver microsomes,Stable
C[C@@H]1C[C@H]([C@H](O)C(C)(C)O)O[C@H]2[C@H]1[C@@]1(C)CC[C@@]34C[C@@]35CC[C@H](O[C@H]3CNCCO3)C(C)(C)[C@@H]5CC[C@H]4[C@]1(C)[C@H]2O,"remaining at 1 h, 1 µM",[2],112%
same,"remaining at 1 h, 1 µM",[4],40%
same,pIC50,[3],5.80
COc1cc(/C=C2\CCCN([C@@H](C)c3ccc(F)cc3)C2=O)ccc1-n1cnc(C)c1,pIC50,[6],7.21
same,Activity,[7],280%
same,pIC50,[8],6.55
CC(=O)O[C@@H]([C@H]1C[C@@H](C)[C@H]2[C@H](O1)[C@H](O)[C@@]1(C)[C@@H]3CC[C@H]4C(C)(C)[C@@H](O[C@H]5CN(C6COC6)CCO5)CC[C@@]45C[C@@]35CC[C@]21C)C(C)(C)O,Activity,CHO-2B7 [9],35%
same,"remaining at 1 h, 1 µM",[2],1%
same,"remaining at 1 h, 1 µM",[4],1%
same,pIC50,[3],6.77
CC(C)CC[C@H](c1ccc(Cl)cc1)N1CC[C@@H](CC(=O)O)C[C@H]1c1ccc(C(F)(F)F)cc1,pIC50,[6],7.00
same,Activity,[7],280%
same,pIC50,[8],5.08
C[C@@H]1C[C@H]([C@H](O)C(C)(C)O)O[C@H]2[C@H]1[C@@]1(C)CC[C@@]34C[C@@]35CC[C@H](O[C@H]3CN(C(=O)CC6CC6)CCO3)C(C)(C)[C@@H]5CC[C@H]4[C@]1(C)[C@H]2O,Activity,CHO-2B7 [10],40%
same,pIC50,[3],7.15
CCO[C@@H]([C@H]1C[C@@H](C)[C@H]2[C@H](O1)[C@H](O)[C@@]1(C)[C@@H]3CC[C@H]4C(C)(C)[C@@H](OC(=O)NCCN5CCC5)CC[C@@]45C[C@@]35CC[C@]21C)C(C)(C)O,pIC50,[3],6.66
same,Activity,CHO-2B7 [11],41%
same,Stability,Liver microsomes,Stable
CCO[C@@H]([C@H]1C[C@@H](C)[C@H]2[C@H](O1)[C@H](O)[C@@]1(C)[C@@H]3CC[C@H]4C(C)(C)[C@@H](O[C@H]5CN(CC(=O)N6CCC6)CCO5)CC[C@@]45C[C@@]35CC[C@]21C)C(C)(C)O,Activity,CHO-2B7 [5],39%
same,pIC50,[3],6.60
same,Stability,Liver microsomes,Stable
CCO[C@@H]([C@H]1C[C@@H](C)[C@H]2[C@H](O1)[C@H](O)[C@@]1(C)[C@@H]3CC[C@H]4C(C)(C)[C@@H](O[C@H]5CN(CC(F)F)CCO5)CC[C@@]45C[C@@]35CC[C@]21C)C(C)(C)O,Activity,CHO-2B7 [5],37%
same,pIC50,[3],6.27
same,Stability,Liver microsomes,Stable
CC(C)C[C@H](C(=O)O)c1cc(-c2ccc(C(F)(F)F)cc2)cc(-c2ccc(C(F)(F)F)cc2)c1,pIC50,[6],6.59
same,Activity,[7],240%
same,pIC50,[8],5.04
CCO[C@@H]([C@H]1C[C@@H](C)[C@H]2[C@H](O1)[C@H](O)[C@@]1(C)[C@@H]3CC[C@H]4C(C)(C)[C@@H](O[C@H]5CN(C6COC6)CCO5)CC[C@@]45C[C@@]35CC[C@]21C)C(C)(C)O,concentration at 6 h,[12],12 nM
same,Kp at 6 h,[13],0.5
same,pIC50,[14],5.34
same,concentration at 6 h,[15],24 nM
same,"remaining at 1 h, 1 µM",[2],94%
same,pIC50,[3],6.57
same,Stability,Liver microsomes,Stable
CC(=O)O[C@@H]([C@H]1C[C@@H](C)C2=C(O1)[C@H](O)[C@@]1(C)[C@@H]3CC[C@H]4C(C)(C)[C@@H](O[C@@H]5OC[C@@H](O)[C@H](O)[C@H]5O)CC[C@@]45C[C@@]35CC[C@]21C)C(C)(C)O,pIC50,[6],7.00
same,pIC50,[16],7.21
same,pIC50,[8],5.57
CCO[C@@H]([C@H]1C[C@@H](C)[C@H]2[C@H](O1)[C@H](O)[C@@]1(C)[C@@H]3CC[C@H]4C(C)(C)[C@@H](O[C@H]5CNCCO5)CC[C@@]45C[C@@]35CC[C@]21C)C(C)(C)O,concentration at 6 h,[12],320 nM
same,Kp at 6 h,[13],1.67
same,pIC50,[14],5.85
same,concentration at 6 h,[15],192 nM
same,"remaining at 1 h, 1 µM",[2],28%
same,pIC50,[3],7.04
same,Stability,Liver microsomes,Stable
CC(=O)O[C@@H]([C@H]1C[C@@H](C)[C@H]2[C@H](O1)[C@H](O)[C@@]1(C)[C@@H]3CC[C@H]4C(C)(C)[C@@H](O[C@H]5CNCCO5)CC[C@@]45C[C@@]35CC[C@]21C)C(C)(C)O,pIC50,[14],5.66
same,"remaining at 1 h, 1 µM",[2],7%
same,"remaining at 1 h, 1 µM",[4],3%
same,pIC50,[3],7.15
C[C@@H]1C[C@H]([C@H](O)C(C)(C)O)O[C@H]2[C@H]1[C@@]1(C)CC[C@@]34C[C@@]35CC[C@H](O[C@H]3CN(C6COC6)CCO3)C(C)(C)[C@@H]5CC[C@H]4[C@]1(C)[C@H]2O,"remaining at 1 h, 1 µM",[2],107%
same,"remaining at 1 h, 1 µM",[4],81%
same,pIC50,[3],≤ 4.70
CCO[C@@H]([C@H]1C[C@@H](C)[C@H]2[C@H](O1)[C@H](O)[C@@]1(C)[C@@H]3CC[C@H]4C(C)(C)[C@@H](O[C@H]5CN(CC(F)(F)F)CCO5)CC[C@@]45C[C@@]35CC[C@]21C)C(C)(C)O,Activity,CHO-2B7 [17],44%
same,pIC50,[3],5.64
same,Stability,Liver microsomes,Stable
